PKD1 kinase inh = blocks activity of human protein kinase D1 | Q15139 | PKD1 kinase fluorescence polarization assay | inhibition, % (test concentration not listed) | hit rate 0.056% among 200,000; in the data active = inhibition above about 50%
Mdm2 ligase inh = blocks human Mdm2 ubiquitin ligase activity; cell-based MDM2 ubiquitination luciferase reporter, 2 h; 0 = plate control, 100 = twice control, blank-subtracted; signal enhancement, % at 5 µM; hit rate 0.11% among 210,000;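 active = signal enhancement of 30% or more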;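 also: luminescence tracks abundance of the self-degrading MDM2-luciferase fusion protein; higher signal means inhibition of MDM2 E3 ligase activity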
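system = mammalian cells stably expressing self-ubiquitinating, self-degrading MDM2 E3–luciferase fusion | quantity = 2000 cells per well seeded | incubation = 4 h cell settling then 2 h compound exposure, 37 °C | signal = SteadyLite luminescence, 15 min reagent step | benchmarks = plate control and blank wells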
Cl transport mod = modulates chloride dependent transport by human KCC2. hit rate 2.2% among 190,000. B-score of Tl+ flux slope (higher = more flux/activation; lower = inhibition) at 10 µM. Q9H2X9. AID 1456. KCC2 cells, thallium flux FluoZin-2 fluorescence;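 active = thallium flux slope and its plate-corrected score both differing from the plate sample mean at a set confidence after two filtering rounds, in either direction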;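 also: slope of fluorescence scaled to starting intensity during 10 to 20 s after thallium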
Target sequence (Q9H2X9 whole entry, looked up): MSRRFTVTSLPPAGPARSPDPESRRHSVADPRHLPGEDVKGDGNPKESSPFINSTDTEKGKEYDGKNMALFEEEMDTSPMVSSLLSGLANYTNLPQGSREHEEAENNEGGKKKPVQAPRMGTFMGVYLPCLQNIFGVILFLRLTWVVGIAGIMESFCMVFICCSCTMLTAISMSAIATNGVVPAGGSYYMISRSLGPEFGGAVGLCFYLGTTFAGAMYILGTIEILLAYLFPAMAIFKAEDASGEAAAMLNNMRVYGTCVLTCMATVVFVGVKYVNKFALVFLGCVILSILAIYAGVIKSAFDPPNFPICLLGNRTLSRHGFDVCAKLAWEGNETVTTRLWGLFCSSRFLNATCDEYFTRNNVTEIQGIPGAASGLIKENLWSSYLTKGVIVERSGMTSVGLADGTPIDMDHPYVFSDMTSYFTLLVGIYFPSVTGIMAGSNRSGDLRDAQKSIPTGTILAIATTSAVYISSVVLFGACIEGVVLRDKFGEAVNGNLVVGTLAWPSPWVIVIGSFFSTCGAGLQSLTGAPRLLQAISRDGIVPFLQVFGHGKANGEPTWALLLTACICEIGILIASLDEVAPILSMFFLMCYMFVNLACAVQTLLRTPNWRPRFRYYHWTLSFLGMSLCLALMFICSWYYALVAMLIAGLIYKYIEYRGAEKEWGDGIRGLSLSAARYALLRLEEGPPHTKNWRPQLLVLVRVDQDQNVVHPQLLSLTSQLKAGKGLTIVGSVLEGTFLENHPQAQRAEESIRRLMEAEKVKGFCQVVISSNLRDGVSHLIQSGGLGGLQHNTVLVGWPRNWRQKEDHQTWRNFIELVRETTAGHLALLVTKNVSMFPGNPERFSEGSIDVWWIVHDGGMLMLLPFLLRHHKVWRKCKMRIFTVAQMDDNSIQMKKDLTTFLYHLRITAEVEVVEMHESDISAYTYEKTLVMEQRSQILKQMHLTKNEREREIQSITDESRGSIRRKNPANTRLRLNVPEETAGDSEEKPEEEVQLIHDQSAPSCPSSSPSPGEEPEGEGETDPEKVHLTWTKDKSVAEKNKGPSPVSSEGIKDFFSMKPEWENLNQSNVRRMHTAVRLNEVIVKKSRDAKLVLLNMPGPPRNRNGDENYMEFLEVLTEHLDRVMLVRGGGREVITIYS
Arbovirus anti = blocks arbovirus infection. AID 1251. inhibition, % at 10 µM. arbovirus infection cell-based antiviral screen. hit rate 0.37% among 200,000; in the data active = inhibition above about 30%
ROMK mod = modulates human ROMK potassium channel activity. P48048. B-score at 10 µM. hit rate 2% among 130,000. Tet-inducible ROMK, thallium flux fluorescence; actives lie on both sides;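 active = signal ratio slope over the read window, or its plate-corrected B-score, at least 3 SD from the plate mean, either direction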;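 also: B-score of the F/F0 ratio slope over 7 to 12 s after thallium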
m-calpain inh = blocks pig calpain II enzyme activity. AID 1236. inhibition, % at 16 µM. hit rate 0.37% among 220,000. purified calpain II, fluorogenic peptide substrate, 30 min;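 active = inhibition above about 50%, limit read from the data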
KCC2 secondary = KCC2 (human) modulation, secondary assay. hit rate 15% among 3,700. shares compounds with Cl transport mod. HEK293-KCC2, thallium flux, FluoZin2 fluorescence; stronger effect = higher value. normalised thallium flux (F/F0 slope) at 10 µM;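 active = thallium flux slope above the same plate's solvent-only control mean plus 3 SD; inconclusive = the two replicate wells disagree; inactive = no significant difference from solvent-only control wells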
KCC2 bumet counter = thallium flux persisting under bumetanide in KCC2 cells, counter-screen secondary assay. shares compounds with Cl transport mod. HEK293-KCC2 + bumetanide/ouabain, thallium flux FluoZin2; stronger effect = higher value. normalized thallium flux at 10 µM. hit rate 49% among 3,700. AID 1714;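 active = thallium entry rate above the same plate's blocked-transporter control wells by more than 3 SD; inconclusive = the two repeat wells disagree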;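 also: raw slope of fluorescence over initial fluorescence between 10 and 20 s after thallium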
KCC2 secondary2 = confirmation of human KCC2 transport modulators; shares compounds with Cl transport mod; HEK293-KCC2, thallium flux FluoZin2 fluorescence; actives lie on both sides; F/F0 rise rate, 10–20 s post-thallium; normalized thallium flux at 10 µM; hit rate 23% among 3,700;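 active = thallium flux slope more than 3 SD above or below the plate's solvent-only control mean, mostly below; inconclusive = the two repeat wells disagreed; inactive = no significant shift from solvent-only controls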;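 also: raw slope with 0.1% DMSO as baseline and bumetanide as block control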
HEK counter1 = parental HEK flux effect, counter-screen; shares compounds with Cl transport mod; HEK293 parental cells, thallium flux FluoZin2, ouabain; baseline-ratio fluorescence slope, 10–20 s after thallium; thallium flux rate (normalised fluorescence) at 10 µM; hit rate 46% among 3,700;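 active = thallium flux rate significantly above the same plate's solvent-only control wells, beyond their mean plus 3 SD; inconclusive = the two replicate wells gave conflicting results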
KCC2 ouabain = KCC2 (human) modulation, ouabain retest | shares compounds with Cl transport mod | HEK293-KCC2, thallium flux FluoZin2 fluorescence; bidirectional: low = inhibitor, high = activator | raw Tl+ flux slope (below DMSO = inhibition, above = activation) at 10 µM | hit rate 48% among 3,700 | AID 1717;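 active = thallium flux slope beyond 3 SD from same-plate DMSO control mean in most replicates, usually higher, sometimes lower; inconclusive = repeat tests gave conflicting results; inactive = no significant difference from controls in most replicates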;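 also: slope of initial-normalized fluorescence between seconds 10 and 20 after thallium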
HEK293 Tl flux2 = parental HEK flux effect, counter-screen 2 | shares compounds with Cl transport mod | HEK293 parental, thallium flux FluoZin-2 fluorescence slope | thallium flux slope at 10 µM | hit rate 33% among 3,700;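 active = thallium flux slope above the same plate's solvent-control mean plus 3 SD in both duplicate wells; inconclusive = duplicate wells that disagreed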;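 also: run without ouabain in cells lacking the KCC2 cotransporter; slope of fluorescence scaled to its starting value between 10 and 20 s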
* = called active by the depositor; i = inactive; ? = inconclusive; . = no result given. Only some compounds are listed: those with a hit (about 3.7% of all), similar ones and a draw of the others.

SMILES | PKD1 kinase inh | Mdm2 ligase inh | Cl transport mod | Arbovirus anti | ROMK mod | m-calpain inh | KCC2 secondary | KCC2 bumet counter | KCC2 secondary2 | HEK counter1 | KCC2 ouabain | HEK293 Tl flux2
Cc1c(Cl)cccc1NC(=S)N=Nc1c(O)n(CN2CCOCC2)c2ccccc12 | 8 | 0 | 48* | -25 | 0.076 | 22 | 0.016* | 0.052* | 0.032 | 0.038* | 0.056* | 0.013*
N/C(=N\OC(=O)CCCCCN1C(=O)c2ccccc2C1=O)c1ccccn1 | 3 | . | 0.12 | 2 | -0.078 | 41 | . | . | . | . | . | .
Cc1ccc(Cn2c(O)c(N=NC(=S)Nc3ccccc3F)c3ccccc32)cc1 | 0 | -12 | i | -15 | 0.066 | -30 | . | . | . | . | . | .
C=CCSc1ncnc2sc(C)c(C)c12 | -11 | -16 | 4.8* | -7 | . | 32 | 0.011 | 0.023* | 0.034 | 0.013* | 0.025 | 0.013*
O=C(O)/C=C/c1ccccc1Oc1ccc(Cl)cc1Cl | 1 | -6 | -6.6* | 21 | 2.1 | 22 | 0.0051 | 0.006* | 0.021* | 0.0068 | ? | 0.01
O=C(NNC(=S)Nc1ccccc1)c1ccco1 | -12 | -16 | 1.6 | 9 | . | -2 | . | . | . | . | . | .
c1ccc(-c2nc(N3CCCCCC3)nc(-n3ccnc3)n2)cc1 | 10 | -9 | -0.027 | -36 | -0.71 | 2 | . | . | . | . | . | .
COC1(c2ccccc2)NC(=S)NN=C1c1ccccc1 (stereo unspecified) | 0 | -3 | . | 7 | 0.027 | 4 | . | . | . | . | . | .
Cc1ccc2nc(N3CCN(Cc4ccc(F)cc4)C3=O)c(C)cc2c1 | 4 | 4 | . | -9 | -2.1 | 22 | 0.016 | 0.0051 | 0.024* | 0.007 | 0.013 | 0.0099
CSc1ccc(-c2nc(CN3CCCCC3c3cccnc3)c(C)o2)cc1 (stereo unspecified) | -2 | -12 | . | 8 | . | -34 | . | . | . | . | . | .
Cc1ccc(Nc2nc(=O)c3cc([N+](=O)[O-])ccc3s2)cc1 | . | . | 2.5 | . | . | 15 | . | . | . | . | . | .
CCC1(c2ccccc2)NC(=S)N(c2ccc(C)c(C)c2)N1 (stereo unspecified) | -4 | -15 | 42* | -22 | 0.61 | 12 | 0.042* | 0.11* | 0.038 | 0.055* | 0.059* | 0.017*
CCc1ccc(NC(=O)c2c(Cl)nc(C)c(Cl)c2C)cc1 | 2 | -11 | -4.2* | -9 | 0.28 | 7 | 0.0054 | 0.0053 | 0.025* | ? | 0.016* | 0.012
Cc1ccc2nc(NC(=O)c3ccco3)sc2c1 | 1 | -20 | -1.6 | 7 | -0.81 | 17 | . | . | . | . | . | .
CC(=O)Nc1ccc(NC(=O)C(C)N2CCN(S(=O)(=O)c3ccc(C)cc3)CC2)cc1 (stereo unspecified) | -5 | 4 | 0.03 | 9 | 0.95 | -16 | . | . | . | . | . | .
CCN(CC)S(=O)(=O)c1ccc(O)c(C(=O)OCC(=O)N2c3ccccc3CC2C)c1 (stereo unspecified) | . | . | -1.3 | . | . | -22 | . | . | . | . | . | .
Cc1cccc(C(=O)N2CCN=C2SCc2ccc([N+](=O)[O-])cc2)c1 | -6 | -17 | -0.49 | -3 | -1.8 | 5 | . | . | . | . | . | .
Oc1ccc(-c2csc(-c3ccccc3)n2)cc1O | 11 | -16 | -4.4* | -13 | . | 10 | 0.0085 | ? | 0.027 | 0.007 | 0.021* | 0.0097
COc1ccc(CCCc2nnc(SCC(=O)Nc3ccc(OC)cc3)o2)cc1 | -3 | -5 | -0.035 | -2 | 0.031 | 11 | . | . | . | . | . | .
COc1ccc(CSCCc2n[nH]c(=S)n2-c2ccccc2)cc1C | -1 | -2 | 55* | 2 | . | 30 | 0.0091 | 0.029* | 0.034 | 0.023* | 0.02 | 0.012
Cc1cccc(N2CCN(Cc3cn(C)nc3-c3ccccc3F)CC2)n1 | -6 | -8 | -0.54 | -12 | 0.095 | -14 | . | . | . | . | . | .
O=C(COc1ccccc1F)NCc1ccc(-n2cccc2)cc1 | -7 | 10 | -0.43 | -7 | . | 2 | . | . | . | . | . | .
Fc1ccc(NC(=S)Nc2ccc(F)c(Cl)c2)cc1Cl | 10 | -25 | -4.3* | -26 | -1.5 | 26 | 0.006 | 0.0035 | ? | 0.0059* | 0.013* | ?
Cc1ccc(-n2cccc2/C=N/n2cnnc2)cc1Cl | -2 | -14 | . | 7 | -0.61 | -38 | 0.019 | 0.0046 | 0.027 | 0.0067 | 0.015 | 0.0096
Cc1cccc(NC(=S)N=Nc2c(O)n(C)c3ccc(S(=O)(=O)N4CCOCC4)cc23)c1 | 1 | 5 | 11* | -4 | 0.038 | -41 | ? | 0.055* | 0.031 | 0.019* | 0.026 | ?
SMILES | PKD1 kinase inh | Mdm2 ligase inh | Cl transport mod | Arbovirus anti | ROMK mod | m-calpain inh | KCC2 secondary | KCC2 bumet counter | KCC2 secondary2 | HEK counter1 | KCC2 ouabain | HEK293 Tl flux2
COn1c(SC2CCCCC2)nc2ccccc2c1=O | 7 | 20 | 2.6* | 14 | -1.1 | 19 | ? | 0.014* | 0.027 | 0.012* | ? | 0.0099
N#Cc1nc(COc2ccccc2Cl)oc1NCc1cccnc1 | 0 | -8 | -3* | -2 | . | -22 | 0.007 | 0.0061 | 0.03 | 0.0071 | 0.022* | 0.0092
O=C(NC(=S)NC1CCCc2ccccc21)c1ccco1 (stereo unspecified) | 6 | -19 | 63* | 7 | 1.3 | 6 | 0.03* | 0.17* | 0.046* | 0.097* | 0.11* | 0.035*
COc1ccccc1NC(=O)c1oc2ccc(C)cc2c1C | -7 | -18 | -4.7* | 6 | . | -22 | 0.0059 | 0.0053 | 0.031 | 0.0081 | 0.019 | 0.012
O=C(NCCCN1CCOCC1)c1ccc(CSc2ccc(Cl)cc2)cc1 | -3 | -29 | -0.42 | -39 | -2.3 | -41 | . | . | . | . | . | .
S=c1[nH]nc(COc2ccc(Cl)cc2)n1Cc1ccccc1 | -6 | -18 | 0.45 | 4 | 0.26 | 23 | . | . | . | . | . | .
Cc1csc2ncc(C(=O)N3CCCc4ccccc43)c(=O)n12 | -11 | -3 | 0.23 | 9 | . | 3 | . | . | . | . | . | .
CN(Cc1ccccc1)c1nc(N)nc(Cl)c1C=O | -4 | -8 | -5* | 7 | -3.4 | 3 | 0.0072 | 0.0065 | 0.032 | 0.0039 | 0.012* | 0.012

High-throughput results deposited in PubChem by several laboratories.
